Screening data (PubChem BioAssay)
A selection: hits, their analogues and other compounds. The true share with any hit is near 2.5%.
MBD2 DNA inh – blocks human MBD2 binding to methylated DNA | Q9UBB5 | TR-FRET, MBD2 binding to methylated oligonucleotide | inhibition, % at 4.4 µM | 370,000 tested, 0.31% active; in the data active = inhibition above about 13%
Target sequence (Q9UBB5 whole entry, looked up): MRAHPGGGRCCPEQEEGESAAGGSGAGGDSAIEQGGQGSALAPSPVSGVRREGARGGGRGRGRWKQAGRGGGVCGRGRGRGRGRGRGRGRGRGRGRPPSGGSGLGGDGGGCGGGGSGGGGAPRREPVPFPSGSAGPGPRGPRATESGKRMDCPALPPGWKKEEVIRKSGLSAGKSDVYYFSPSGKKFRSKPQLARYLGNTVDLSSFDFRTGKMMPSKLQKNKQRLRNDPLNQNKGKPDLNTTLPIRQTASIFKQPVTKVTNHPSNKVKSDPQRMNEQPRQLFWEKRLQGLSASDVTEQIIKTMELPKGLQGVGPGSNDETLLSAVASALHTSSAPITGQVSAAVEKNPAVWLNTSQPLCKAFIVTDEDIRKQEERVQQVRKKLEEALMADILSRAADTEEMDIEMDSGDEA
UHRF1 MBD2 ctr – blocks human UHRF1 binding to methylated DNA | Q96T88 | UHRF1 binding to methylated oligo, TR-FRET | inhibition, % at 4.4 µM | 370,000 tested, 0.75% active | AID 687016; in the data active = inhibition above about 21%;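 also: UHRF1 SRA domain binding a hemimethylated CpG hairpin DNA probe; 0% = median of test compound wells and 100% = reference inhibitor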
Beta2AR agonist – agonists of human beta-2 adrenergic receptor inducing internalization; AID 504454; response, % (no concentration beside the values); Am2.2-beta2AR cells, FAP receptor internalization, flow cytometry; 340,000 tested, 0.43% active; P07550;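 active = response above a set limit, near 3 SD of response in nonfluorescent compounds, cut at about 42% in these data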
Rin1 Abl inh – human Rin1-Abl interaction inhibition. AID 588664. P00519+Q13671. inhibition, % at 7.35 µM. TR-FRET Rin1/Abl binding, biochemical. 360,000 tested, 0.4% active; in the data active = inhibition above about 5%, passing the limit was not always enough
Arr AP2 block – human beta-arrestin and AP2 interaction inhibition | inhibition, % at 10 µM | 340,000 tested, 0.31% active | FITC-arrestin peptide / GST-AP2 beads, flow cytometry; AP2 beta2 appendage carries R879A mutation;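 active = inhibition above a set limit, near 3 SD of compounds lacking own fluorescence, cut at about 54% in these data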;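 also: plate controls were DMSO wells for no effect and 5 µM unlabelled arrestin peptide for full effect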
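Test system: GST-tagged AP2 beta2-adaptin appendage (R879A) on 4 µm glutathione beads; also added: fluorescein-tagged arrestin peptide at 50 nM final; timing: 12 min plus 1 h, RT; signal: flow cytometry, FL1 (488/535 nm); read-out: percent drop in bead-associated FITC signal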
ABHD5-PLIN5 inh – inhibitors of human ABHD5-perilipin-5 interaction; Q00G26+Q8WTS1; Split G. princeps luciferase complementation, luminescence, 4 h; inhibition, % at 4 µM; 360,000 tested, 0.78% active;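 active = inhibition above the mean inhibition across every tested compound plus 3 SD, cut at about 22% in these data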;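 also: 0% = DMSO only wells and the 100% control is not disclosed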
Beta2AR ag CP1 – agonists of human beta-2 adrenergic receptor; shares compounds with Beta2AR agonist; Am2.2-beta2AR cells, FAP surface receptor, flow cytometry; hits give low values; percent response (surface receptor), % at 10 µM; 1,100 tested, 25% active;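 active = surface receptor percent response at or below 58%, roughly 3 SD from nonfluorescent compounds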
B2AR FAP counter – counter-screen for beta-2AR agonists: fluorescence in Am2.2 cells | calls only at 10 µM | FAP fluorogen flow cytometry, fluorescence counterscreen; hits give low values | 1,100 tested, under 10 active | shares compounds with Beta2AR agonist | AID 588765;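 active = percent response below a set limit in fluorescence channel 1 and below 50% in channel 8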
An asterisk follows results filed as active.

What do the screens show for `CCOC(=O)C1CCN(C(=O)COC(=O)c2ccccc2C(=O)c2ccc(Cl)cc2)CC1`?
MBD2 DNA inh: -1.9; UHRF1 MBD2 ctr: 1.5; Beta2AR agonist: 4.7; Rin1 Abl inh: 1.7; Arr AP2 block: -8.5; ABHD5-PLIN5 inh: -3.7; Beta2AR ag CP1: 95.4; B2AR FAP counter: inactive

Results for CC(=O)Nc1ccc(-c2cn3c(n2)SCC3)cc1 ?
MBD2 DNA inh: -4.7; UHRF1 MBD2 ctr: -3.3; Beta2AR agonist: 60.2*; Rin1 Abl inh: -0.2; Arr AP2 block: 8.4; ABHD5-PLIN5 inh: -10.9; Beta2AR ag CP1: 53.3*; B2AR FAP counter: inactive

How did CC1(C)CC(Cc2cccc(C(F)(F)F)c2)N(C(=O)OC(C)(C)C)C1 (centres undefined) do in these assays?
MBD2 DNA inh: 1.2; UHRF1 MBD2 ctr: -1.5; Rin1 Abl inh: -1.1; ABHD5-PLIN5 inh: 0.0; Beta2AR ag CP1: 111.2; B2AR FAP counter: inactive

What do the screens show for `N#Cc1ccc(CSc2nc3sc4c(c3c(=O)n2-c2ccc(Br)cc2)CCCC4)cc1`?
MBD2 DNA inh: 3.8; UHRF1 MBD2 ctr: 2.5

What do the screens show for `COc1ccccc1NS(=O)(=O)c1cccc(NC(=O)c2nc3nc(C)cc(C)n3n2)c1`?
MBD2 DNA inh: 0.8; UHRF1 MBD2 ctr: 0.7; Beta2AR agonist: -2.1; Rin1 Abl inh: -1.2; Arr AP2 block: 5.0; ABHD5-PLIN5 inh: -2.5; Beta2AR ag CP1: 136.3; B2AR FAP counter: inactive

What do the screens show for `C=CC[C@H](CC(=O)N(CCO)Cc1ccccc1)C(=O)NCCOC(=O)[C@H](CC=C)CC(=O)OC(C)(C)C`?
MBD2 DNA inh: 4.3; UHRF1 MBD2 ctr: -0.8; Beta2AR agonist: 1.5; Rin1 Abl inh: -1.5; Arr AP2 block: -3.9; ABHD5-PLIN5 inh: -0.3

How did Cc1ccc(-c2c(NC(=O)c3ccc(F)cc3)nc3ncccn23)cc1 do in these assays?
MBD2 DNA inh: 3.1; UHRF1 MBD2 ctr: 0.0

Results for CCc1ccccc1NC(=O)Nc1ccc(F)cc1 ?
MBD2 DNA inh: -2.2; UHRF1 MBD2 ctr: 0.3; Beta2AR agonist: 2.9; Rin1 Abl inh: -0.7; Arr AP2 block: 14.2; ABHD5-PLIN5 inh: 3.0

How did CC(C)c1nc2sc3c(NCc4ccccc4)ncnc3c2c2c1COC(C)(C)C2 do in these assays?
MBD2 DNA inh: 2.8; UHRF1 MBD2 ctr: 4.3; Beta2AR agonist: 2.1; Rin1 Abl inh: -0.3; Arr AP2 block: 0.9; ABHD5-PLIN5 inh: -2.9; Beta2AR ag CP1: 113.9; B2AR FAP counter: inactive

Results for O=C(Nc1ccccc1)c1ccccc1CCc1ccccc1 ?
MBD2 DNA inh: -1.7; UHRF1 MBD2 ctr: 0.4; Beta2AR agonist: 31.8; Rin1 Abl inh: 3.5; Arr AP2 block: 13.9; ABHD5-PLIN5 inh: -3.9; Beta2AR ag CP1: 45.7*; B2AR FAP counter: inactive

How did Cc1ccc(C)c(NC(=O)C(c2ccccc2)N2CCOCC2)c1 (centres undefined) do in these assays?
MBD2 DNA inh: -3.2; UHRF1 MBD2 ctr: 4.7; Beta2AR agonist: -6.1; Rin1 Abl inh: 5.3; Arr AP2 block: -4.2; ABHD5-PLIN5 inh: -1.8; Beta2AR ag CP1: 103.7; B2AR FAP counter: inactive

Results for COc1cc(C(C)=O)ccc1OCC(O)CNCC(O)c1ccccc1 (centres undefined) ?
MBD2 DNA inh: -2.0; UHRF1 MBD2 ctr: 1.9; Beta2AR agonist: -9.2; Rin1 Abl inh: -0.6; Arr AP2 block: 3.1; ABHD5-PLIN5 inh: -3.5; Beta2AR ag CP1: 108.8; B2AR FAP counter: inactive

What do the screens show for `Cc1cccc(OCC(=O)Nc2ccc3c(c2)nc(CCN2CCN(C)CC2)n3C)c1`?
MBD2 DNA inh: 3.0; UHRF1 MBD2 ctr: -0.4; Beta2AR agonist: -0.6; Rin1 Abl inh: 3.0; Arr AP2 block: -11.0; ABHD5-PLIN5 inh: -1.5; Beta2AR ag CP1: 112.3; B2AR FAP counter: inactive

How did COc1ccc(NC(=O)COC(=O)CNC(=O)c2cc(OC)c(OC)c(OC)c2)cc1 do in these assays?
MBD2 DNA inh: 0.0; UHRF1 MBD2 ctr: 3.2; Beta2AR agonist: 3.2; Rin1 Abl inh: 0.1; Arr AP2 block: -5.9; ABHD5-PLIN5 inh: -3.9

How did O=C(COc1ccc(S(=O)(=O)N2CCCCC2)cc1)Nc1ccccc1F do in these assays?
MBD2 DNA inh: -0.6; UHRF1 MBD2 ctr: 1.4; Beta2AR agonist: -2.2; Rin1 Abl inh: -2.7; Arr AP2 block: 0.9; ABHD5-PLIN5 inh: -5.2; Beta2AR ag CP1: 103.5; B2AR FAP counter: inactive

How did Cc1nc(SCc2nc3c([N+](=O)[O-])cccc3[nH]2)c2oc3ccccc3c2n1 do in these assays?
Beta2AR agonist: 52.0*; Rin1 Abl inh: -0.4; Arr AP2 block: -1.2; ABHD5-PLIN5 inh: 1.1; Beta2AR ag CP1: 124.3; B2AR FAP counter: inactive

What do the screens show for `C=CCN(CC#CCN(C)C(=O)c1cccn1C(=O)OC(C)(C)C)Cc1ccc(OC)cc1OC`?
MBD2 DNA inh: 2.4; UHRF1 MBD2 ctr: 1.2

How did CCOC(=O)c1c(C)[nH]c(C)c1C(=O)COC(=O)c1cccc(S(=O)(=O)N(CC)CC)c1 do in these assays?
MBD2 DNA inh: 0.0; UHRF1 MBD2 ctr: -0.9; Beta2AR agonist: 44.3*; Rin1 Abl inh: 2.6; Arr AP2 block: -8.0; ABHD5-PLIN5 inh: -8.7; Beta2AR ag CP1: 117.7; B2AR FAP counter: inactive

What do the screens show for `CCOC(=O)Cn1nnnc1CN(Cc1ccc(OC)cc1)Cc1cc2cc(CC)ccc2[nH]c1=O`?
MBD2 DNA inh: -4.1; UHRF1 MBD2 ctr: -2.7; Beta2AR agonist: 85.9*; Rin1 Abl inh: 4.8; Arr AP2 block: 0.9; ABHD5-PLIN5 inh: -10.8; Beta2AR ag CP1: 102.7; B2AR FAP counter: inactive

How did CN(C(=O)CSc1nc(-c2ccc(C(C)(C)C)cc2)c(C#N)c(=O)[nH]1)C1CCCCC1 do in these assays?
MBD2 DNA inh: -1.1; UHRF1 MBD2 ctr: 1.7; Beta2AR agonist: 14.8; Rin1 Abl inh: 1.6; Arr AP2 block: 6.1; ABHD5-PLIN5 inh: -0.2; Beta2AR ag CP1: 104.9; B2AR FAP counter: inactive

Results for CCOC(=O)c1cnc(-n2nc(C)cc2C)nc1NC ?
MBD2 DNA inh: 1.7; UHRF1 MBD2 ctr: -0.6; Beta2AR agonist: -8.1; Rin1 Abl inh: 3.7; Arr AP2 block: 25.9; ABHD5-PLIN5 inh: 1.5; Beta2AR ag CP1: 105.3; B2AR FAP counter: inactive

How did CCOC(=O)C1=C(COC(=O)c2cccc(NC(C)=O)c2)NC(=O)NC1C (centres undefined) do in these assays?
MBD2 DNA inh: -2.5; UHRF1 MBD2 ctr: 0.1; Beta2AR agonist: 9.2; Rin1 Abl inh: -0.1; Arr AP2 block: -1.4; ABHD5-PLIN5 inh: -2.5

What do the screens show for `COc1ccc(N(CC(=O)Nc2ccc(C)c(C)c2)S(=O)(=O)c2c(C)noc2C)cc1`?
MBD2 DNA inh: 1.1; UHRF1 MBD2 ctr: 3.3; Beta2AR agonist: 9.2; Rin1 Abl inh: 0.1; Arr AP2 block: -7.1; ABHD5-PLIN5 inh: -6.7

Results for CSCCCNc1nc(C)nc2c1nnn2Cc1ccccc1 ?
MBD2 DNA inh: -6.7; UHRF1 MBD2 ctr: 0.1

Results for Cc1nc2sc(C(=O)NCc3nccs3)c(N)c2c(C)c1Cl ?
MBD2 DNA inh: -6.3; UHRF1 MBD2 ctr: -1.0

How did O=C(NCC(c1cccs1)N1CCOCC1)c1ccccc1NS(=O)(=O)c1ccc(Cl)c([N+](=O)[O-])c1 (centres undefined) do in these assays?
MBD2 DNA inh: -6.3; UHRF1 MBD2 ctr: -0.9; Beta2AR agonist: 63.3*; Rin1 Abl inh: 1.5; Arr AP2 block: 3.2; ABHD5-PLIN5 inh: -6.2; Beta2AR ag CP1: 93.8; B2AR FAP counter: inactive
